ChEMBL document CHEMBL4831482 (Eur J Med Chem, 2021)
Converted amounts (≈) assume the structure as drawn. The source made the active and inactive calls. The calls are words filed in the database; no cut-off is given here. Where a SMILES comes first, the peptide text is derived from it. The star is where a group is joined. Boc = CC(C)(C)OC(=O)*

What was measured:
Klebsiella pneumoniae = test: Antibacterial activity against Klebsiella pneumoniae ATCC BAA1705 assessed as inhibition of bacterial growth by CLSI method; format: functional, organism-based
Vero = test: Cytotoxicity against African green monkey Vero cells assessed as reduction in cell viability incubated for 48 hrs by Neutral red assay; format: cell-based; conditions: chlorocebus sabaeus
Method in brief: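 VERO monkey kidney cells seeded at 25,000 cells/well and incubated 24 h to confluency. Peptide added, then a further 48 h incubation. Viability read by neutral red uptake.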

Cryptococcus neoformans [1] = test: Antifungal activity against Cryptococcus neoformans ATCC 90113 assessed as inhibition of fungal growth by CLSI method; format: functional, organism-based
Aspergillus fumigatus = test: Antifungal activity against Aspergillus fumigatus ATCC 1022 assessed as inhibition of fungal growth by CLSI method; format: functional, organism-based
[2] = Aggregation property of the compound in PBS assessed as particle size at pH 7.4 measured after 4 hrs by dynamic light scattering analysis (reference value: 802 nm); format: physicochemical; conditions: buffer, pH 7.4, 4 h
[3] = Aggregation property of the compound in PBS assessed as polydispersity index at pH 7.4 by dynamic light scattering analysis (reference value: 0.383); format: physicochemical; conditions: buffer
Candida albicans = test: Antifungal activity against Candida albicans ATCC 10231 assessed as inhibition of fungal growth by CLSI method; format: functional, organism-based
Cell membrane [4] = test: Induction of membrane permeabilization and disruption in Cryptococcus neoformans ATCC350 assessed as increase in green fluorescence intensity using FITC-labeled compound at MIC measured after 1 hr by confocal laser scanning microscopic analysis; format: subcellular
Cryptococcus neoformans [5] = test: Disruption of capsule in Cryptococcus neoformans ATCC350 by HR-TEM analysis
Enterococcus = test: Antibacterial activity against vancomycin resistant Enterococcus ATCC MP-1 assessed as inhibition of bacterial growth by CLSI method; format: functional, organism-based
Staphylococcus aureus = test: Antibacterial activity against methicillin-resistant Staphylococcus aureus ATCC 33591 assessed as inhibition of bacterial growth by CLSI method; format: functional, organism-based
Cell wall = test: Disruption of Cell wall in Cryptococcus neoformans ATCC350 by HR-TEM analysis; format: subcellular
Cryptococcus neoformans [6] = test: Induction of DNA damage in Cryptococcus neoformans ATCC350 assessed as nuclear and chromatin fragmentation by measuring reduction in blue fluorescence intensity at MIC measured after 1 hr by DAPI staining based confocal laser scanning microscopic analysis; format: functional, organism-based
Method in brief: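 Cells centrifuged, resuspended in PBS and stained with DAPI (3.01 µM, 10 min). Confocal imaging at Ex/Em 350/470 nm, with untreated cells as control.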

Cell membrane [7] = test: Induction of membrane permeabilization in Cryptococcus neoformans ATCC350 assessed as increase in red fluorescence intensity at MIC measured after 1 hr by propidium iodide staining based confocal laser scanning microscopic analysis; format: subcellular
Method in brief: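 Cells centrifuged, resuspended in PBS pH 7.4 and stained with propidium iodide. Confocal imaging at >560 nm, with untreated cells as control.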

Escherichia coli = test: Antibacterial activity against Escherichia coli ATCC 35218 assessed as inhibition of bacterial growth by CLSI method; format: functional, organism-based
[8] = Aggregation property of the compound in PBS assessed as particle size at pH 7.4 measured after 4 hrs by dynamic light scattering analysis (reference value: 2073 nm); format: physicochemical; conditions: buffer, pH 7.4, 4 h
Cryptococcus neoformans [9] = test: Potency index, ratio of Amphotericin B IC50 to test compound IC50 for antifungal activity against Cryptococcus neoformans ATCC 90113 assessed as inhibition of fungal growth by CLSI method; format: functional
Lipid bilayer [10] = test: Binding affinity to bacterial membrane mimic EPYC/EPYG (7:3) small unilamellar vesicle assessed as Stern-Volmer quenching constant by tryptophan quenching analysis
Cryptococcus neoformans [11] = test: Potency index, ratio of Amphotericin B MIC to test compound MIC for antifungal activity against Cryptococcus neoformans ATCC 90113 assessed as inhibition of fungal growth by CLSI method; format: functional
Cell membrane [12] = test: Disruption of Plasma membrane in Cryptococcus neoformans ATCC350 by HR-TEM analysis; format: cell membranes
[13] = Aggregation property of the compound in PBS assessed as polydispersity index at pH 7.4 by dynamic light scattering analysis (reference value: 0.333); format: physicochemical; conditions: buffer
Lipid bilayer [14] = test: Binding affinity to mammalian membrane mimic EPYC/cholesterol (10:1) small unilamellar vesicle assessed as Stern-Volmer quenching constant by tryptophan quenching analysis
Cell membrane [15] = test: Induction of pore formation in Cryptococcus neoformans ATCC350 assessed as membrane permeabilization by measuring release of intracellular material at MIC by scanning electron microscopy; format: subcellular
Pseudomonas aeruginosa = test: Antibacterial activity against Pseudomonas aeruginosa ATCC 27853 assessed as inhibition of bacterial growth by CLSI method; format: functional, organism-based

SMILES | Activity (Klebsiella pneumoniae) | Activity (Vero) | IC50 (Cryptococcus neoformans [1]) | Activity (Aspergillus fumigatus) | Activity (Candida albicans) | IC50 (Enterococcus) | MIC (Enterococcus) | MIC (Cryptococcus neoformans [1]) | IC50 (Staphylococcus aureus) | MIC (Staphylococcus aureus) | IC50 (Escherichia coli) | IC50 (Pseudomonas aeruginosa) | further results
COC(=O)[C@H](CCCNC(=N)N)NC(=O)[C@H](Cc1c[nH]c2ccccc12)NC(=O)[C@H](Cc1c[nH]cn1)NC(=O)OC(C)(C)C (Boc-His-Trp-Arg-OMe) | inactive | > 10 µg/mL | > 20 µg/mL | inactive | inactive |  |  |  |  |  |  |  | Activity [2]: 108 nm; Activity [3]: 0.922; Activity (Cell membrane [4]): inactive
CCCCc1ccc(-c2nc(C[C@H](N)C(=O)N[C@@H](Cc3c[nH]c4ccccc34)C(=O)N[C@@H](CCCNC(=N)N)C(=O)OC)c[nH]2)cc1.Cl.Cl | inactive | > 10 µg/mL | 0.37 µg/mL | inactive | inactive | 15.4 µg/mL | 20 µg/mL | 0.63 µg/mL | 8.74 µg/mL | 10 µg/mL | 15.6 µg/mL | > 20 µg/mL | Activity (Cryptococcus neoformans [5]): Active; Activity (Cell wall): Active; Activity (Cryptococcus neoformans [6]): Active; Activity (Cell membrane [7]): Active; MIC (Escherichia coli): > 20 µg/mL; Activity [8]: 2792 nm; Ratio IC50 (Cryptococcus neoformans [9]): 2; KSV (Lipid bilayer [10]): 6.68; Ratio (Cryptococcus neoformans [11]): 2; Activity (Cell membrane [12]): Active; Activity [13]: 0.584; KSV (Lipid bilayer [14]): 146; Activity (Cell membrane [4]): Active; Activity (Cell membrane [15]): Active
CCCCc1ccc(-c2nc(C[C@H](NC(=O)OC(C)(C)C)C(=O)N[C@@H](Cc3c[nH]c4ccccc34)C(=O)N[C@@H](CCCNC(=N)N)C(=O)NCc3ccccc3)c[nH]2)cc1 | inactive | > 10 µg/mL | 1.98 µg/mL (≈ 2.42 µM) | inactive | inactive | 7.38 µg/mL (≈ 9.01 µM) | 10 µg/mL (≈ 12.2 µM) | 2.5 µg/mL (≈ 3.05 µM) | 9.13 µg/mL (≈ 11.1 µM) | 10 µg/mL (≈ 12.2 µM) | > 20 µg/mL | > 20 µg/mL | 
CCc1ccc(-c2nc(C[C@H](NC(=O)OC(C)(C)C)C(=O)N[C@@H](Cc3c[nH]c4ccccc34)C(=O)N[C@@H](CCCNC(=N)N)C(=O)NCc3ccccc3)c[nH]2)cc1 | inactive | > 10 µg/mL | 1.5 µg/mL (≈ 1.9 µM) | inactive | inactive | 14.9 µg/mL (≈ 18.8 µM) | > 20 µg/mL | 2.5 µg/mL (≈ 3.16 µM) | 8.93 µg/mL (≈ 11.3 µM) | 20 µg/mL (≈ 25.3 µM) | > 20 µg/mL | > 20 µg/mL | 
CCCCc1ccc(-c2nc(C[C@H](N)C(=O)N[C@@H](Cc3c[nH]c4ccccc34)C(=O)N[C@@H](CCCNC(=N)N)C(=O)NCc3ccccc3)c[nH]2)cc1.Cl.Cl | inactive | > 10 µg/mL | 2.27 µg/mL | inactive | inactive | 9.99 µg/mL | 20 µg/mL | 5 µg/mL | 4.46 µg/mL | 10 µg/mL | 16.3 µg/mL | 17.2 µg/mL | MIC (Escherichia coli): > 20 µg/mL; MIC (Pseudomonas aeruginosa): > 20 µg/mL
COC(=O)[C@H](CCCNC(=N)N)NC(=O)[C@H](Cc1c[nH]c2ccccc12)NC(=O)[C@@H](N)Cc1c[nH]c(-c2ccc(-c3ccccc3)cc2)n1.Cl.Cl | inactive | > 10 µg/mL | 1.51 µg/mL | inactive | inactive | 13.2 µg/mL | 20 µg/mL | 2.5 µg/mL | 7.81 µg/mL | 10 µg/mL | > 20 µg/mL | > 20 µg/mL | 
CCc1ccc(-c2nc(C[C@H](N)C(=O)N[C@@H](Cc3c[nH]c4ccccc34)C(=O)N[C@@H](CCCNC(=N)N)C(=O)NCc3ccccc3)c[nH]2)cc1.Cl.Cl | inactive | > 10 µg/mL | 2.26 µg/mL | inactive | inactive | 13.5 µg/mL | 20 µg/mL | 10 µg/mL | 18.4 µg/mL | 20 µg/mL | > 20 µg/mL | > 20 µg/mL | 
